Reference: ChEMBL document CHEMBL4689842, “EUbOPEN Chemogenomics Library wave 1” (2021)

Tested on: U2OS
Assay: Multiplex assay against U2OS
Assay type: toxicity, cell-based
Settings: human
Outline: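 Per cents of healthy-nucleus cells form the tubulin, mitochondrial-mass and membrane-permeability phenotype values. Live cells were stained at seeding with Hoechst33342, BioTracker Green Microtubule Cytoskeleton Dye, MitoTracker Red and Annexin V Alexa Fluor 680. After compound addition they were imaged on a CQ1 microscope at 37°C and 5% CO2, and CellPathfinder machine-learning gating split them into Hoechst high-intensity objects or normal cells, normal cells into healthy, pyknosed or fragmented nuclei, and pyknosed cells into mitotic or apoptotic.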

[1] = 12 h, 1 µM, compound concentration 1 uM, replicate 1
[2] = 12 h, 1 µM, compound concentration 1 uM, replicate 2
[3] = 12 h, 10 µM, compound concentration 10 uM, replicate 1
[4] = 12 h, 10 µM, compound concentration 10 uM, replicate 2
[5] = 24 h, 1 µM, compound concentration 1 uM, replicate 1
[6] = 24 h, 1 µM, compound concentration 1 uM, replicate 2
[7] = 24 h, 10 µM, compound concentration 10 uM, replicate 1
[8] = 24 h, 10 µM, compound concentration 10 uM, replicate 2

## COc1ccc(-c2ccc3c(N4CCOCC4)nc(N4C[C@@H](C)O[C@@H](C)C4)nc3n2)cc1CO [Ku-0063794]
[1]
  Population Apoptotic (%): 36%
  Population Fragmented Nuclei (%): 7%
  Population Healthy Nuclei (%): 87%
  Population Hoechst High Intensity Objects (%): 0%
  Population Membrane Permeable-Phenotype (%): 8%
  Population Mitochondria Different-Phenotype (%): 19%
  Population Mitotic Cells (%): 63%
  Population Normal (%): 99%
  Population Pyknosed Nuclei (%): 5%
  Population Tubulin-Different-Phenotype (%): 22%
  Total Cell Count: 158
[2]
  Population Apoptotic (%): 62%
  Population Fragmented Nuclei (%): 11%
  Population Healthy Nuclei (%): 83%
  Population Hoechst High Intensity Objects (%): 7%
  Population Membrane Permeable-Phenotype (%): 4%
  Population Mitochondria Different-Phenotype (%): 20%
  Population Mitotic Cells (%): 37%
  Population Normal (%): 92%
  Population Tubulin-Different-Phenotype (%): 30%
  Total Cell Count: 91
[3]
  Population Apoptotic (%): 69%
  Population Fragmented Nuclei (%): 34%
  Population Healthy Nuclei (%): 61%
  Population Hoechst High Intensity Objects (%): 31%
  Population Membrane Permeable-Phenotype (%): 20%
  Population Mitochondria Different-Phenotype (%): 6%
  Population Mitotic Cells (%): 30%
  Population Normal (%): 68%
  Population Pyknosed Nuclei (%): 4%
  Population Tubulin-Different-Phenotype (%): 11%
  Total Cell Count: 221
[4]
  Population Apoptotic (%): 33%
  Population Fragmented Nuclei (%): 37%
  Population Healthy Nuclei (%): 57%
  Population Hoechst High Intensity Objects (%): 37%
  Population Membrane Permeable-Phenotype (%): 8%
  Population Mitochondria Different-Phenotype (%): 11%
  Population Mitotic Cells (%): 66%
  Population Normal (%): 62%
  Total Cell Count: 164
[5]
  Population Apoptotic (%): 46%
  Population Fragmented Nuclei (%): 7%
  Population Healthy Nuclei (%): 88%
  Population Hoechst High Intensity Objects (%): 0%
  Population Membrane Permeable-Phenotype (%): 6%
  Population Mitochondria Different-Phenotype (%): 19%
  Population Mitotic Cells (%): 53%
  Population Normal (%): 99%
  Population Pyknosed Nuclei (%): 4%
  Population Tubulin-Different-Phenotype (%): 22%
  Total Cell Count: 173
[6]
  Population Apoptotic (%): 16%
  Population Fragmented Nuclei (%): 10%
  Population Healthy Nuclei (%): 86%
  Population Hoechst High Intensity Objects (%): 7%
  Population Membrane Permeable-Phenotype (%): 7%
  Population Mitochondria Different-Phenotype (%): 34%
  Population Mitotic Cells (%): 83%
  Population Normal (%): 92%
  Population Pyknosed Nuclei (%): 3%
  Population Tubulin-Different-Phenotype (%): 31%
  Total Cell Count: 93
[7]
  Population Apoptotic (%): 60%
  Population Fragmented Nuclei (%): 31%
  Population Healthy Nuclei (%): 63%
  Population Hoechst High Intensity Objects (%): 35%
  Population Membrane Permeable-Phenotype (%): 15%
  Population Mitochondria Different-Phenotype (%): 4%
  Population Mitotic Cells (%): 40%
  Population Normal (%): 64%
  Population Pyknosed Nuclei (%): 4%
  Population Tubulin-Different-Phenotype (%): 9%
  Total Cell Count: 298
[8]
  Population Apoptotic (%): 31%
  Population Fragmented Nuclei (%): 39%
  Population Healthy Nuclei (%): 53%
  Population Hoechst High Intensity Objects (%): 38%
  Population Membrane Permeable-Phenotype (%): 7%
  Population Mitochondria Different-Phenotype (%): 9%
  Population Mitotic Cells (%): 68%
  Population Normal (%): 61%
  Population Pyknosed Nuclei (%): 6%
  Population Tubulin-Different-Phenotype (%): 7%
  Total Cell Count: 197

## CN1CCN(C(=O)C(C)(C)c2ccc(C(=O)Nc3cn4cc(-c5cc(C(C)(C)C)cc(C(C)(C)C)c5)ccc4n3)cc2)CC1 [T3-CLK-N]
[1]
  Population Apoptotic (%): 25%
  Population Fragmented Nuclei (%): 8%
  Population Healthy Nuclei (%): 81%
  Population Hoechst High Intensity Objects (%): 8%
  Population Membrane Permeable-Phenotype (%): 18%
  Population Mitochondria Different-Phenotype (%): 20%
  Population Mitotic Cells (%): 75%
  Population Normal (%): 91%
  Population Pyknosed Nuclei (%): 9%
  Population Tubulin-Different-Phenotype (%): 18%
  Total Cell Count: 162
[2]
  Population Apoptotic (%): 28%
  Population Fragmented Nuclei (%): 6%
  Population Healthy Nuclei (%): 86%
  Population Hoechst High Intensity Objects (%): 11%
  Population Membrane Permeable-Phenotype (%): 14%
  Population Mitochondria Different-Phenotype (%): 29%
  Population Mitotic Cells (%): 71%
  Population Normal (%): 88%
  Population Pyknosed Nuclei (%): 6%
  Population Tubulin-Different-Phenotype (%): 14%
  Total Cell Count: 72
[3]
  Population Apoptotic (%): 27%
  Population Fragmented Nuclei (%): 5%
  Population Healthy Nuclei (%): 87%
  Population Hoechst High Intensity Objects (%): 3%
  Population Membrane Permeable-Phenotype (%): 58%
  Population Mitochondria Different-Phenotype (%): 20%
  Population Mitotic Cells (%): 72%
  Population Normal (%): 96%
  Population Pyknosed Nuclei (%): 6%
  Population Tubulin-Different-Phenotype (%): 34%
  Total Cell Count: 177
[4]
  Population Apoptotic (%): 50%
  Population Fragmented Nuclei (%): 16%
  Population Healthy Nuclei (%): 80%
  Population Hoechst High Intensity Objects (%): 15%
  Population Membrane Permeable-Phenotype (%): 56%
  Population Mitochondria Different-Phenotype (%): 38%
  Population Mitotic Cells (%): 50%
  Population Normal (%): 84%
  Population Pyknosed Nuclei (%): 3%
  Population Tubulin-Different-Phenotype (%): 31%
  Total Cell Count: 120
[5]
  Population Apoptotic (%): 23%
  Population Fragmented Nuclei (%): 9%
  Population Healthy Nuclei (%): 80%
  Population Hoechst High Intensity Objects (%): 9%
  Population Membrane Permeable-Phenotype (%): 8%
  Population Mitochondria Different-Phenotype (%): 14%
  Population Mitotic Cells (%): 76%
  Population Normal (%): 90%
  Population Pyknosed Nuclei (%): 10%
  Population Tubulin-Different-Phenotype (%): 15%
  Total Cell Count: 175
[6]
  Population Apoptotic (%): 33%
  Population Fragmented Nuclei (%): 6%
  Population Healthy Nuclei (%): 89%
  Population Hoechst High Intensity Objects (%): 8%
  Population Membrane Permeable-Phenotype (%): 13%
  Population Mitochondria Different-Phenotype (%): 24%
  Population Mitotic Cells (%): 66%
  Population Normal (%): 91%
  Population Pyknosed Nuclei (%): 4%
  Population Tubulin-Different-Phenotype (%): 16%
  Total Cell Count: 97
[7]
  Population Apoptotic (%): 54%
  Population Fragmented Nuclei (%): 9%
  Population Healthy Nuclei (%): 83%
  Population Hoechst High Intensity Objects (%): 2%
  Population Membrane Permeable-Phenotype (%): 53%
  Population Mitochondria Different-Phenotype (%): 27%
  Population Mitotic Cells (%): 45%
  Population Normal (%): 97%
  Population Pyknosed Nuclei (%): 6%
  Population Tubulin-Different-Phenotype (%): 39%
  Total Cell Count: 230
[8]
  Population Apoptotic (%): 50%
  Population Fragmented Nuclei (%): 17%
  Population Healthy Nuclei (%): 71%
  Population Hoechst High Intensity Objects (%): 14%
  Population Membrane Permeable-Phenotype (%): 48%
  Population Mitochondria Different-Phenotype (%): 56%
  Population Mitotic Cells (%): 50%
  Population Normal (%): 85%
  Population Pyknosed Nuclei (%): 10%
  Population Tubulin-Different-Phenotype (%): 43%
  Total Cell Count: 144
